# Measured values from different studies.
# Protocols differ between the studies behind these lines.
# Cell line: BT-549
# Effect on: cell growth or viability
SMILES,method,concentration,time,endpoint,value
COc1cccc(Oc2ccccc2NC(=O)CNC(=O)c2cccc3ccccc23)c1,SRB,,48 h,GI50,295 nM
C#C[C@@]1(O)[C@@H](CO)O[C@@H](n2cc(Br)c3c(N)ncnc32)[C@@H]1O,SRB,,,GI50,147 nM
COc1cccc2c1C(=O)c1c(O)c3c(c(O)c1C2=O)C[C@@](O)(C(=O)CO)C[C@@H]3O[C@H]1C[C@H](N)[C@H](O)[C@H](C)O1,neutral red,,48 h,IC50,1.05 µg/mL
CC(=O)O[C@H]1C(=O)[C@@]2(C)[C@H]([C@H](OC(=O)c3ccccc3)[C@]3(O)C[C@H](OC(=O)[C@H](O)[C@@H](NC(=O)c4ccccc4)c4ccccc4)C(C)=C1C3(C)C)[C@]1(OC(C)=O)CO[C@@H]1C[C@@H]2O,ATP luminescence,,72 h,IC50,3.1 nM
COc1ccc(C(=O)/C=C/c2cccc3ccccc23)cc1S(N)(=O)=O,SRB,,48 h,GI50,1800 nM
COc1cc(-c2ccc(-c3ccc(C(=N)N)nc3)s2)cc(OC)c1OC,SRB,,,GI50,1670 nM
CC(=O)O[C@@]12CO[C@@H]1C[C@H](O)[C@@]1(C)C(=O)[C@H](O)C3=C(C)[C@@H](OC(=O)[C@H](O)[C@@H](NC(=O)OC(C)(C)C)c4ccccc4)C[C@@](O)([C@@H](OC(=O)c4ccccc4)[C@H]21)C3(C)C,ATP luminescence,,72 h,IC50,1 nM
O=C1Nc2ccccc2C1=NNc1nnc2n1N=C(c1ccccc1)CS2,SRB,10 µM,,inhibition,28%
COc1ccc(-c2ccc(-c3ccc(C(=N)N)nc3)s2)cc1,SRB,,,GI50,1700 nM
COc1ccc(C(=O)/C=C/c2cccc(Cl)c2Cl)cc1S(N)(=O)=O,SRB,,48 h,GI50,4700 nM
"Cl.Oc1cccc2c1[nH]c1c(C3=CC4(O)CC/C=C\CCCCN5CCC3C3(CC6/C=C\CCCCN6C43)C5)nccc12 (single isomer, unassigned; (+))",neutral red,,48 h,IC50,1.05 µg/mL
